Screening data from PubChem BioAssay.
Compounds with a hit are over-represented: about 2.6% of the library has one in this group of screens.
PolyA inhibitor: polyadenylation inhibitors in yeast reporter cells, primary screen, luminescence, S. cerevisiae. S. cerevisiae SKY197-pL101 polyadenylation reporter, beta-gal luminescence; efflux-impaired pdr1/pdr3 knockout yeast; score 100 = 6 SD above DMSO. activity score, % at 12 µM. 300,000 compounds, 0.02% hits;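 active = lowest replicate activity score at least 50, where 100 means six control SD above control mean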;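 note: yeast exposed to compound for 9 h at 30 °C; higher score means more reporter readthrough which indicates perturbed polyadenylation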
AHR act: AHR activators, primary screen, cell-based, luminescence, luciferase reporter, human; Aryl hydrocarbon receptor (Homo sapiens), P35869; AHR-responsive luciferase reporter cells; activation, % at 5 µM; 320,000 compounds, 2.5% hits; in the data active = activation above about 47%;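 note: 0% = vehicle wells and 100% = reference agonist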
Target sequence (P35869 whole entry, looked up): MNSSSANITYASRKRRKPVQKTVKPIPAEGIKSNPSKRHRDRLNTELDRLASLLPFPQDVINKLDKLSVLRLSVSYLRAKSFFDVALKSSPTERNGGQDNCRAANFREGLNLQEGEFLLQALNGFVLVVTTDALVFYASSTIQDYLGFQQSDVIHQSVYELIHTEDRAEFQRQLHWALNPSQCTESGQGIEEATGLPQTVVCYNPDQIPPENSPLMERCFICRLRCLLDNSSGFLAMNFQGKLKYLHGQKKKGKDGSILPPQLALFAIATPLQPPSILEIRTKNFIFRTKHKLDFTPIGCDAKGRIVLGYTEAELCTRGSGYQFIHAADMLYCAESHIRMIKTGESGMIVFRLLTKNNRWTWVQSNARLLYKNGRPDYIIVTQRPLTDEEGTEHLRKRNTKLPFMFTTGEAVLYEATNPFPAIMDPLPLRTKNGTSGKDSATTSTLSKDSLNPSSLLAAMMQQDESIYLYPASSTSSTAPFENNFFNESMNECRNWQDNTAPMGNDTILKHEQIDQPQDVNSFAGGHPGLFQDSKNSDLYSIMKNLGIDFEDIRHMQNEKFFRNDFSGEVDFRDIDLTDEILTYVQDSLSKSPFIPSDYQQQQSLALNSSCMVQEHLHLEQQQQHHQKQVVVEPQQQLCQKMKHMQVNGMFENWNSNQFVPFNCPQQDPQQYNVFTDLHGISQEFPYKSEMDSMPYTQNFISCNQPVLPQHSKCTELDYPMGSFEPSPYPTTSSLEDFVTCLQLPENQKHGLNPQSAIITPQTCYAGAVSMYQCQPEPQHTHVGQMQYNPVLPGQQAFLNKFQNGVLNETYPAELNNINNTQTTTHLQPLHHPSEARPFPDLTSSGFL
proCasp3 act: activators of human procaspase-3 D3A mutant, primary screen, biochemical, absorbance, PC-3 D3A mutant, single concentration | 330,000 compounds, 0.11% hits | recombinant procaspase-3 D3A, Ac-DEVD-pNA absorbance 405 nm | activation, % at 8.5 µM | AID 463141, 2010 | Caspase-3 (Homo sapiens), P42574;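 active = activation above the mean of all tested compounds plus 3 SD, cut at about 21% in these data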;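 note: 0% = DMSO alone and 100% = DMSO wells spiked with extra 5 µM PC-3 D3A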
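Technique: 405 nm absorbance of p-nitroaniline, reads at 0 and 120 min; Test system: Procaspase-3 D3A mutant; Incubation: 1 h enzyme-compound preincubation, then 2 h substrate reaction, 25 °C; Repeats: singlicate, each compound tested once; Benchmarks: low control DMSO wells, high control DMSO plus 5 µM PC-3 D3A.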
proCasp7 act: procaspase-7 activators, primary screen, counter-screen for procaspase-3 activator project, biochemical, absorbance, HTS, human; AID 463210, 2010; Caspase-7 (Homo sapiens), P55210; activation, % at 8.5 µM; 330,000 compounds, 0.093% hits; recombinant procaspase-7, Ac-DEVD-pNA absorbance 405 nm; D23A/D198A/D206A triple mutant, cannot self-cleave; scale: DMSO 0, 5 µM enzyme 100;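 active = percent activation above the screen-wide mean plus 3 SD, cut at about 25% in these data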
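Material: Procaspase-7 triple mutant (PC-7 D3A) | Quantity: 2 µM procaspase-7 mutant as dispensed | Reagent: DEVD-pNA substrate | Times: 1 h preincubation, 2 h reaction | Technique: 405 nm absorbance of p-nitroaniline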
AHR act confirm: AHR activators, confirmation, cell-based, luminescence, luciferase reporter, human | 2,300 compounds, 87% hits | activation, % at 9 µM | shares compounds with AHR act | human cells, AHR-responsive luciferase reporter; in the data active = activation above about 49%;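 note: HepG2 hepatoma cells carrying a DRE-driven firefly luciferase reporter; 0% = vehicle wells and 100% = reference agonist wells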
PXR act counter: human PXR activators, counter-screen for AHR activator project, cell-based, luciferase luminescence | AID 434939, 2010 | 2,300 compounds, 88% hits | cell-based PXR reporter | activation, % at 11.6 µM | shares compounds with AHR act; in the data active = activation above about 11%;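 note: human hepatoma DPX-2 cells expressing full-length human PXR; 0% = DMSO and 100% = reference agonist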
* hit, by the source's call; nt = no result given.

SMILES	PolyA inhibitor	AHR act	proCasp3 act	proCasp7 act	AHR act confirm	PXR act counter
COCCNS(=O)(=O)c1cc(C(=O)O)ccc1OC	-1.4	-1.7	0.0	5.0	nt	nt
O=C(c1cccs1)N1CCc2ccccc21	-24.7	6.0	5.7	-6.0	nt	nt
C=CCNC(=S)N/N=C(\C)c1ccc(-n2ccnc2)cc1	-2.6	88.8*	-0.4	-11.5	105.6*	19.1*
CC(=O)Nc1ccc(NS(=O)(=O)c2ccccc2)c2ccccc12	-8.0	3.9	3.0	-10.9	nt	nt
O=C(Nc1ccccc1N1CCN(C(=O)c2ccccc2)CC1)c1ccc(Br)o1	-22.2	9.4	4.3	10.8	nt	nt
Cc1ccc2[nH]c(=O)c(CN(C(=O)c3cccc([N+](=O)[O-])c3)C(C)C)cc2c1	4.4	8.8	-3.3	7.0	nt	nt
O=C(NNc1nc2cc3c(cc2s1)OCO3)c1cccc(F)c1	0.8	76.8*	-18.1	-33.2	nt	nt
CCc1nc2ccccc2c(C(=O)OCc2nc3ccccc3c(=O)[nH]2)c1C	nt	117.9*	5.7	12.5	86.5*	53.6*
CCNC(=O)O/N=C(\C)c1sc(-c2ccc(Cl)cc2)nc1C	-8.5	134.9*	5.0	2.3	134.6*	16.9*
Cc1c(=O)n(OCc2ccccc2F)c2ccccc2[n+]1[O-]	-0.2	94.1*	1.2	19.6	139.4*	26.1*
O=C(COC(=O)CC1CCCC1)Nc1cc2c(cc1Cl)C(=O)c1ccccc1C2=O	-2.1	117.4*	10.3	-7.1	139.3*	16.5*
CCCc1cc(=O)n2[nH]c(-c3cccc(Br)c3)cc2n1	2.1	159.5*	2.6	3.6	166.2*	34.8*
COc1ccc(O)c(-c2cc(-c3ccc(F)cc3)n[nH]2)c1	-13.6	95.6*	5.1	0.8	159.0*	15.0*
COc1cc(NC(=O)C/C(C)=N/NC(=O)C2CCCCC2)c(OC)cc1Cl	-5.5	104.6*	0.9	-9.9	13.9	9.2
O=C(NN=C1CCC(c2ccccc2)CC1)c1ccccc1-n1cccc1 (stereo not given)	5.6	116.6*	-3.0	12.0	3.7	9.4
CC(=O)Nc1ccc(/C=C/c2nc(-c3ccccc3O)n[nH]2)cc1	-5.9	80.5*	3.5	9.0	103.8*	7.0
CNC(=O)c1cc2c(ccc3ccccc32)o1	-1.2	107.7*	-1.2	0.0	102.2*	12.7*
Fc1ccccc1/C=C/c1ccc2ccccc2n1	-20.0	88.6*	-5.6	2.0	73.6*	6.7
Cc1ccc(CSc2nc3ccccc3cc2C=O)cc1	9.7	81.6*	0.1	7.4	72.0*	15.0*
CCN(CC)S(=O)(=O)c1cc(C)ccc1NC(=S)Nc1cccnc1	20.2	14.9	1.8	0.2	nt	nt
S=c1nc2ccccc2c2nc(-c3ccccc3Cl)[nH]n12	-5.0	133.9*	-9.5	-3.5	128.6*	28.4*
O=C1c2ccccc2C(=O)c2[nH]cnc21	10.1	nt	nt	nt	nt	nt
CN(C)C(=O)COc1ccc(S(=O)(=O)c2ccc(OCC(=O)N(C)C)cc2)cc1	4.8	101.6*	-4.7	-5.1	5.7	8.8
Cc1onc(-c2ccccc2Cl)c1-c1nc(-c2ccccn2)no1	-21.8	91.9*	-7.6	-3.1	70.5*	176.5*
CCC(C)[C@H](NC(=O)[C@@H]1CSC2c3ccccc3C(=O)N21)C(=O)NCc1ccco1 (stereo not given in full)	1.2	-0.8	1.1	0.3	nt	nt
CC(OC(=O)C1CC1C)C(=O)Nc1ncc(Cl)cc1Cl (stereo not given)	-16.1	-1.8	4.8	6.5	nt	nt
COc1ccc(NS(=O)(=O)c2cccc(C(=O)NCc3ccccc3CN3CCCC3)c2)cc1	nt	0.8	5.1	-9.6	nt	nt
